Experimental data from ChEMBL document CHEMBL3588796 (Bioorg Med Chem, 2015).

Assays:
[1] = target: T1, Kappa-type opioid receptor (Homo sapiens, UniProt P41145); experiment: Antagonist activity against HA-tagged human recombinant kappa opioid receptor expressed in CHO cells assessed as inhibition of U69,593-induced ERK phosphorylation pre-incubated with compound before U69,593 stimulation for 10 mins relative to control; assay type: cell-based; set-up: concentration or dose not given beside the values
Summary of the method: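 hKOR-CHO cells, 15,000 per well, plated overnight at 37 °C and serum-starved 1 h. Compound added, then 100 nM U69,593 for 10 min at 37 °C. Fixed cells stained overnight at 4 °C for phospho- and total ERK1/2. In-cell western read by infrared imaging at 700/800 nm. Three-parameter nonlinear fit; 2–4 replicates per experiment, n ≥ 3.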

[2] = target: T1, Kappa-type opioid receptor; experiment: Antagonist activity against human kappa opioid receptor expressed in human U2OS cells co-expressing beta-arrestin2 pre-treated for 15 mins before U69,593 stimulation for 90 mins by DiscoveRx beta-arrestin2 recruitment based PathHunter assay relative to control; assay type: cell-based; set-up: concentration or dose not given beside the values
Summary of the method: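 U2OS-hKOR-βarrestin2 PathHunter cells, 5,000 per well, plated overnight in Opti-MEM with 1% FBS. Antagonist pretreatment 15 min at 37 °C, then 1 μM U69,593 for 90 min at 37 °C. Detection reagent 60 min at room temperature; chemiluminescence read-out. Concentration-response curves fitted by three-parameter regression; n ≥ 3 independent experiments.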

Mu-type opioid receptor [3] = target: T2, Mu-type opioid receptor (Homo sapiens, UniProt P35372); experiment: Binding affinity to mu opioid receptor (unknown origin)
[4] = target: T3, Delta-type opioid receptor (Homo sapiens, UniProt P41143); experiment: Binding affinity to delta opioid receptor (unknown origin)
[5] = target: Kappa-type opioid receptor (Rattus norvegicus, UniProt P34975); experiment: Displacement of radio-labeled U69,593 from rat kappa opioid receptor expressed in HEK293 cell membranes
[6] = target: T1, Kappa-type opioid receptor; experiment: Antagonist activity against HA-tagged human recombinant kappa opioid receptor expressed in CHO cells assessed as inhibition of U69,593-induced ERK phosphorylation pre-incubated with compound before U69,593 stimulation for 10 mins; assay type: cell-based
[7] = target: T1, Kappa-type opioid receptor; experiment: Antagonist activity against human kappa opioid receptor expressed in human U2OS cells co-expressing beta-arrestin2 pre-treated for 15 mins before U69,593 stimulation for 90 mins by DiscoveRx beta-arrestin2 recruitment based PathHunter assay; assay type: cell-based
[8] = target: T1, Kappa-type opioid receptor; experiment: Antagonist activity against HA-tagged human recombinant kappa opioid receptor expressed in CHO cell membranes incubated for 1 hr by [35S]GTPgammaS binding assay; assay type: functional
Mu-type opioid receptor [9] = target: T2, Mu-type opioid receptor; experiment: Antagonist activity against mu opioid receptor (unknown origin)
[10] = target: T3, Delta-type opioid receptor; experiment: Antagonist activity against delta opioid receptor (unknown origin)

T2 sequence (P35372 whole entry): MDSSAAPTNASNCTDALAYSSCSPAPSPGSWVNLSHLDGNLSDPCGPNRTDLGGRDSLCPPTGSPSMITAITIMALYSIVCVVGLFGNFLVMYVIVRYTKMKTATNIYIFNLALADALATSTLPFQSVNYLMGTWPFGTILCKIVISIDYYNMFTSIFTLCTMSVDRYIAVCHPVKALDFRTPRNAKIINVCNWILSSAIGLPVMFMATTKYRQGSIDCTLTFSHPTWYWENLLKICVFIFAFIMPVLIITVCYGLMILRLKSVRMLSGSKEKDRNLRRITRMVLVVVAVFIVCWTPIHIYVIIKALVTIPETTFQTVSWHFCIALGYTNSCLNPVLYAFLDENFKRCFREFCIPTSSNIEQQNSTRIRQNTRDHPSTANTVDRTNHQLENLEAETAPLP
T1 sequence (P41145 whole entry): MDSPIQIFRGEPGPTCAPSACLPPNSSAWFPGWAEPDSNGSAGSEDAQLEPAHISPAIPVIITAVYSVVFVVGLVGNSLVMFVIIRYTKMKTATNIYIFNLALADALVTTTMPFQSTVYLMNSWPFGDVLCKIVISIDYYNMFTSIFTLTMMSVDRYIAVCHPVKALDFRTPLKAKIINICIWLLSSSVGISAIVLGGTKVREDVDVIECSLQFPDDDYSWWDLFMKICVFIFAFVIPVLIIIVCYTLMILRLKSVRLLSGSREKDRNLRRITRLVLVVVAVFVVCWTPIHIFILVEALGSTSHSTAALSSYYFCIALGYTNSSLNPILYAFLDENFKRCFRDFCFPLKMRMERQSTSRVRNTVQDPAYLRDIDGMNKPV
Sequence of Kappa-type opioid receptor (Rattus norvegicus, UniProt P34975) (P34975 whole entry): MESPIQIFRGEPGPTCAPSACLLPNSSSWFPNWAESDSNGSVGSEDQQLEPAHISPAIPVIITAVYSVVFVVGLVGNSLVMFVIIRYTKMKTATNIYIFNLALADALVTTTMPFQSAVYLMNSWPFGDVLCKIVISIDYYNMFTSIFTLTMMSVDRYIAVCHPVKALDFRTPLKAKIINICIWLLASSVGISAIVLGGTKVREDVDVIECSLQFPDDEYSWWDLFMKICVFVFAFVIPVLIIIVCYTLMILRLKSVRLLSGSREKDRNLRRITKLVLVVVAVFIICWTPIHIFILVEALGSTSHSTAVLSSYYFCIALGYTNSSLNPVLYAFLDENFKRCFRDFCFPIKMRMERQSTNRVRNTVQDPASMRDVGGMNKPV
T3 sequence (P41143 whole entry): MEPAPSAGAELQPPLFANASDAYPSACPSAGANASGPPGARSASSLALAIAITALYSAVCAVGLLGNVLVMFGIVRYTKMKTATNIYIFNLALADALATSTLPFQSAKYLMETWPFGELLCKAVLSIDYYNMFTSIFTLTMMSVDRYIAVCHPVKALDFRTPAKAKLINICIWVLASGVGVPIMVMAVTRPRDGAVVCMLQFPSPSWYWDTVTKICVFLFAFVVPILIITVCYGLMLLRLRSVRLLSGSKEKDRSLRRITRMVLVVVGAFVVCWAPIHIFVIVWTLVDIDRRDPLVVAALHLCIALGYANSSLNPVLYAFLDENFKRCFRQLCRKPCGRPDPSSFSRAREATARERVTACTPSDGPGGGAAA

Structure (SMILES) | inhibition [1] [%] | inhibition [2] [%] | further results
Cc1ccc(S(=O)(=O)N2CCc3cc(C(=O)NCCN(Cc4ccc(Br)cc4)C(C)(C)C)ccc3C2)cc1 | > 86 | > 86 | –
Cc1ccc(S(=O)(=O)N2CCc3cc(C(=O)NCCN(Cc4ccccc4)C(C)(C)C)ccc3C2)cc1 | > 86 | > 86 | Ki (Mu-type opioid receptor [3]): 1750 nM; Ki [4]: 2330 nM; Ki [5]: 37 nM
Oc1ccc2c3c1O[C@H]1c4[nH]c5c(c4C[C@@]4(O)[C@@H](C2)N(CC2CC2)CC[C@]314)C[C@@]1(O)[C@H]2Cc3ccc(O)c4c3[C@@]1(CCN2CC1CC1)[C@H]5O4 | > 86 | > 86 | –
Cc1ccc(S(=O)(=O)N2CCc3cc(C(=O)NCCN(Cc4ccc(Cl)cc4)C(C)(C)C)ccc3C2)cc1 | > 86 | > 86 | Ki (Mu-type opioid receptor [3]): > 10000 nM; Ki [4]: > 10000 nM; Ki [5]: 53 nM
Cc1ccc(S(=O)(=O)NCc2ccc(C(=O)NCCN(Cc3ccc(Br)cc3)C(C)C)cc2)cc1 | > 86 | > 86 | –
Cc1ccc(S(=O)(=O)N(C)Cc2ccc(C(=O)N(C)CCN(Cc3ccccc3)C(C)C)cc2)cc1 | – | – | IC50 [6]: Not Active; IC50 [7]: Not Active; IC50 ([8]; cho): Not Active
CCc1ccc(S(=O)(=O)N2CCc3cc(C(=O)NCCN(Cc4ccccc4)C(C)(C)C)ccc3C2)cc1 | > 86 | > 86 | –
Cc1ccc(S(=O)(=O)NCc2ccc(C(=O)NCCN(Cc3ccccc3)C(C)C)cc2)cc1 | > 86 | > 86 | IC50 (Mu-type opioid receptor [9]): > 24000 nM; Ki (Mu-type opioid receptor [3]): 306 nM; Ki [4]: 1090 nM; Ki [5]: 50 nM; IC50 [10]: > 32000 nM
Cc1ccc(S(=O)(=O)NCc2ccc(C(=O)NCC3CCCN(Cc4ccccc4)C3)cc2)cc1 (stereo not given) | – | – | IC50 ([8]; read-out: IC50): > 18000 nM
Cc1cc(C)c(S(=O)(=O)N2CCc3cc(C(=O)NCCN(Cc4ccc(Br)cc4)C(C)(C)C)ccc3C2)c(C)c1 | > 86 | > 86 | –
Cc1ccc(S(=O)(=O)NCc2ccc(C(=O)NC3CCN(Cc4ccccc4)C3)cc2)cc1 (stereo not given) | – | – | IC50 ([8]; read-out: IC50): > 18000 nM
Cc1ccc(S(=O)(=O)N2CCc3cc(C(=O)NCCN(Cc4ccc(Cl)cc4)C(C)C)ccc3C2)cc1 | > 86 | > 86 | –
Cc1ccc(S(=O)(=O)N2CCc3cc(C(=O)NCCN(Cc4ccc(F)cc4)C(C)(C)C)ccc3C2)cc1 | > 86 | > 86 | –
Cc1cc(C)c(S(=O)(=O)N2CCc3cc(C(=O)NCCN(Cc4ccccc4)C(C)C)ccc3C2)c(C)c1 | > 86 | > 86 | –
Cc1ccc(S(=O)(=O)NCc2ccc(C(=O)NCCN3Cc4ccccc4C3)cc2)cc1 | – | – | IC50 ([8]; read-out: IC50): > 18000 nM
Cc1ccc(S(=O)(=O)N2CCc3cc(C(=O)NCCN(Cc4ccc(F)cc4)C(C)C)ccc3C2)cc1 | > 86 | > 86 | –
CCc1ccc(S(=O)(=O)N2CCc3cc(C(=O)NCCN(Cc4ccc(Br)cc4)C(C)C)ccc3C2)cc1 | > 86 | > 86 | –
Cc1ccc(S(=O)(=O)N2CCc3cc(C(=O)NCCN(Cc4ccc(Br)cc4)C(C)C)ccc3C2)cc1 | > 86 | > 86 | Ki (Mu-type opioid receptor [3]): 8170 nM; Ki [4]: 5190 nM; Ki [5]: 73 nM
Cc1cc(C)c(S(=O)(=O)N2CCc3cc(C(=O)NCCN(Cc4ccc(F)cc4)C(C)(C)C)ccc3C2)c(C)c1 | > 86 | > 86 | –
